This is a sample that favours compounds with a hit; in the whole collection about 2.2% have one here.
14-3-3 Bad PPI = inhibitors of 14-3-3 zeta/Bad binding, primary screen, biochemical, TR-FRET, bovine 14-3-3 zeta; TR-FRET 14-3-3zeta/Dy647-pBad peptide displacement, 1 h; actives 0.71% (n = 220,000); 14-3-3 protein zeta/delta (Bos taurus), P63103; inhibition, % at 21.7 µM;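 active = inhibition above about 70%, limit read from the data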;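 also: 0% = full 14-3-3 plus peptide FRET controls and 100% = background without 14-3-3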
p97 inhibitor = inhibitors of human p97 ATPase, primary screen, biochemical; recombinant p97 ATPase, Kinase-Glo ATP luminescence, 3 h; inhibition, % at 8 µM; actives 0.42% (n = 220,000); Transitional endoplasmic reticulum ATPase (Homo sapiens), P55072; in the data active = inhibition above about 15%;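 also: 0% = DMSO vehicle and 100% = wells lacking enzyme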
eIF4E 4G PPI = eIF4E–eIF4G protein interaction inhibitors, primary screen, biochemical, uHTS, TR-FRET, eIF4GI fragment | TR-FRET eIF4E-eIF4GI(517-606) binding, 2 h | AID 782, 2007 | Eukaryotic translation initiation factor 4E (Mus musculus) + Eukaryotic translation … | actives 0.37% (n = 220,000) | inhibition, % at 21.7 µM;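 active = inhibition above about 30%, limit read from the data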;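 also: 0% = full FRET control wells and 100% = background wells lacking eIF4GI fragment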
Target sequence (P63073 whole entry, looked up, the tested form may be a part): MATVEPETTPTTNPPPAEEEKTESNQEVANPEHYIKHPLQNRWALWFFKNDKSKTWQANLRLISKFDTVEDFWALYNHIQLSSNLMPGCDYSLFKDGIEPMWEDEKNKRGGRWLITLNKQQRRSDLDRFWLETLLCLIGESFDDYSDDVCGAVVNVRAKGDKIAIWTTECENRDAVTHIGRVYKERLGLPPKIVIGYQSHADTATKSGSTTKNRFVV
Target sequence (Q04637 whole entry, looked up, the tested form may be a part): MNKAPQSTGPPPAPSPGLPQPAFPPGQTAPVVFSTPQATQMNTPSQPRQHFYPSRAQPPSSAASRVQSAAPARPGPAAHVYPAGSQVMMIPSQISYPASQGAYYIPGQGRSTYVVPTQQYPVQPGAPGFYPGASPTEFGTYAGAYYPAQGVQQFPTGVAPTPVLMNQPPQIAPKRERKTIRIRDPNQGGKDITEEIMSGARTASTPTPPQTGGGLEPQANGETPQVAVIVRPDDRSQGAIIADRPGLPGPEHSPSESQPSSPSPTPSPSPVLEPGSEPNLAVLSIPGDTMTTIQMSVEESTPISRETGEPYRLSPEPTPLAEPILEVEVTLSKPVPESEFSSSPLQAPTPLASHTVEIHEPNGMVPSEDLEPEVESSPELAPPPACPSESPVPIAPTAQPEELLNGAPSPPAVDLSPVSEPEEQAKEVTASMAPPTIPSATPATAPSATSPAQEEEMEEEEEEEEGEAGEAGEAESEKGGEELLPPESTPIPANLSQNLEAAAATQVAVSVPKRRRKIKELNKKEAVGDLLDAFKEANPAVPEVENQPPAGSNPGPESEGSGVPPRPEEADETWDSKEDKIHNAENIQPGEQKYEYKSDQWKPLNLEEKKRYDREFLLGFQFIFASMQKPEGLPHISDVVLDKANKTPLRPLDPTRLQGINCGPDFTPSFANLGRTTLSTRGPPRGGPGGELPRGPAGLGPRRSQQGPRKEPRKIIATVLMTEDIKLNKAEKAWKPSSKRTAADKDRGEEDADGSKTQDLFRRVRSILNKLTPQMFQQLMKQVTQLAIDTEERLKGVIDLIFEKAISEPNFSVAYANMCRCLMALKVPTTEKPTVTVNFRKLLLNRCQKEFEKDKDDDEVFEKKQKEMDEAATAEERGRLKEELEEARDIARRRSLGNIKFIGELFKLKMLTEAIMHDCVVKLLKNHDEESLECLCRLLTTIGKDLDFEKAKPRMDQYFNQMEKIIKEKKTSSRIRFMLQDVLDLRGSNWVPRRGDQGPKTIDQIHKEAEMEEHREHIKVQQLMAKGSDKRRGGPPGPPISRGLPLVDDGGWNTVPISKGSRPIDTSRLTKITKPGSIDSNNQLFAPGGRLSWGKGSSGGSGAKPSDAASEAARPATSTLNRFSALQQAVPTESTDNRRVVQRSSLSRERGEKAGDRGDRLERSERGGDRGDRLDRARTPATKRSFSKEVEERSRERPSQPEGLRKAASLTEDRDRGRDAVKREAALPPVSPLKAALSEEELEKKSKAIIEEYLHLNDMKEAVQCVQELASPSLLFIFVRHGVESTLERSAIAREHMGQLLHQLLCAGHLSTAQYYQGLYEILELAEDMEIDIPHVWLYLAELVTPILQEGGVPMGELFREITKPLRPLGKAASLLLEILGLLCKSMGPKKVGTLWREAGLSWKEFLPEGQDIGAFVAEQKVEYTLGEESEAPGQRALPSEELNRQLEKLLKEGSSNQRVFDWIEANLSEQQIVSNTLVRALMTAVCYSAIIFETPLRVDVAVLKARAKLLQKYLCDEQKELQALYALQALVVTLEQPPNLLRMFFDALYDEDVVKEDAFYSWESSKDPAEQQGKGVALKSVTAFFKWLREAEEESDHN
Calb biofilm kill = clotrimazole potentiators killing C. albicans biofilm, primary screen, 4-compound mixtures | inhibition, % at 7.6 µM | actives 0.02% (n = 120,000) | C. albicans biofilm persisters + clotrimazole, fluorescence viability; primary screen in compound mixtures of four per well;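 also: compounds exposed to preformed 24 h biofilms for 48 h; 0% = untreated biofilm control and 100% = clotrimazole plus chlorhexidine kill blank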
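Test system: C. albicans CAF4-2 wild-type biofilms; buffer or medium: RPMI/MOPS medium, pH 7.0; schedule: 24 h biofilm formation, then 48 h compound exposure, 37 °C; detection: Alamar Blue fluorescence; measure: percent inhibition of biofilm viability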
PERK inhibitor = block of dimerizer-induced PERK translation repression, primary screen, PERK inhibitor project, CHO PERK-DD cells, SEAP luminescence, HTS. Eukaryotic translation initiation factor 2-alpha kinase 3 (Homo sapiens), Q9NZJ5. CHO PERK-DD fusion, SEAP luminescence translation reporter. inhibition, % at 5.6 µM. actives 0.17% (n = 220,000). AID 1416, 2008;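 active = inhibition above the mean inhibition of all tested compounds plus 3 SD, set separately per screening campaign, cut at about 2.9% in these data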;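 also: PERK kinase domain activated by AP20187 dimerizer at 100 nM; 0% = DMSO with dimerizer and 100% = rapamycin at 8.4 µM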
Hck-Nef inh = inhibitors of Nef-activated human Hck kinase, primary screen, biochemical, Z-Lyte FRET, 384-well, Hck-YEEI | Tyrosine-protein kinase HCK (Homo sapiens), P08631 | Recombinant Hck-YEEI plus Nef, Z-Lyte FRET kinase assay | inhibition, % at 20 µM | actives 0.68% (n = 220,000);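 active = Hck-Nef kinase inhibition above about 50%, limit read from the data; inactive = inhibition below that limit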;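 also: 0% = DMSO with Hck plus Nef and 100% = Hck alone without Nef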
An asterisk follows results filed as active; · = no result shown; [ ] = another dose, or the depositor's remark.

SMILES	14-3-3 Bad PPI	p97 inhibitor	eIF4E 4G PPI	Calb biofilm kill	PERK inhibitor	Hck-Nef inh
COc1cc(/C=N/NC(=O)C2c3ccccc3Oc3ccccc32)ccc1O	33	4	41*	·	1	5
COc1ccc(C(=O)/C=C/c2ccc(OC)c(Cn3nnc4ccccc43)c2)cc1	-14	7	-1	10	0	5
Cc1cc2oc(C(=O)N(Cc3ccccc3)C3CCS(=O)(=O)C3)cc(=O)c2cc1Cl (stereo not drawn)	88*[fluorescence artefact?]	-4	6	·	-3	2
CC1(C)CC(=O)C(C2=NC3(CCCCC3)Cc3ccccc32)=C(O)C1	3	-4	0	23	0	13
COc1ccccc1CNC(=S)Nc1ccc2nc(N3CCN(C)CC3)cc(C)c2c1	-8	0	-1	11	0	5
CC(C)N1C(=O)/C(=C\c2nc3ccccc3c(=O)n2-c2ccccc2)c2ccccc21	21	-8	-2	5	-2	1
O=C(N/N=C1\CCCc2ccccc21)C(O)c1ccccc1 (stereo not drawn)	-6	3	5	·	2	0
Cc1cc(CCC(=O)O)c(C)cc1CCC(=O)O	83*	8	-3	·	0	1
Cc1ccc(/C=C2/C(=O)ON=C2c2ccccc2)o1	-12	-2	-2	17	1	28
COc1ccc(CCCC(=O)N/N=C\c2cccs2)cc1	97*	0	2	15	0	31
c1ccc2nc3c(nc2c1)c1ccccc1n3CCN1CCOCC1	-3	-5	8	·	-2	6
CCCCCc1nc2ccccc2c(=O)n1N	-10	0	-10	·	0	-1
O=C(O)c1ccc(N/N=C/c2ccc(-c3ccccc3Cl)o2)cc1	1	4	4	31	1	67*
O=C(Cn1nc(C(=O)O)c2ccccc2c1=O)Nc1ccc2c(c1)C(=O)c1ccccc1C2=O	80*	10	-5	-4	3	2
Cc1ccnc(NC(=O)c2cccs2)c1	86*	-9	-1	·	1	2
NC(=O)CSc1nc2scc(-c3ccco3)c2c(=O)n1-c1ccccc1	6	15*	9	·	1	2
CN1CCc2c(sc(NC(=O)c3ccc(S(=O)(=O)N4CCc5ccccc54)cc3)c2C(N)=O)C1	49	15*	-18	18	-2	-45
CCc1nc(N2CCN(C(=O)c3ccco3)CC2)c2oc3ccccc3c2n1	77*	1	2	·	1	2
CCOc1ccc(C(=O)NCC(=O)OCC(=O)Nc2ccc(C)c(S(=O)(=O)N(C)C)c2)cc1	-8	-1	-1	-2	1	0
CCN(CC)CCOc1ccc(Br)cc1	19	2	-1	·	0	1
CN1CCN(CCCNC(=O)c2ccc(/C=C3\Sc4ccccc4N(Cc4ccccc4F)C3=O)cc2)CC1	86*	1	31*	10	0	-23
COC(=O)c1ccc(CSc2n[nH]c(=S)s2)o1	30	3	33*	·	0	3
Cc1ccc(N2C(=O)CC(Cc3cccc(C)c3)C2=O)cc1 (stereo not drawn)	-8	0	-2	21	0	17
COc1ccc(OCCc2nnc(N)s2)cc1	8	2	4	·	0	1
Cc1ccc2nc(/C(C#N)=C\c3ccc(N4CCCCC4)c([N+](=O)[O-])c3)[nH]c2c1	87*[fluorescence artefact?]	4	12	·	-1	6
SMILES	14-3-3 Bad PPI	p97 inhibitor	eIF4E 4G PPI	Calb biofilm kill	PERK inhibitor	Hck-Nef inh
COc1cc(-c2nc3ccccc3s2)ccc1O	-4	0	0	·	0	155*
CCn1c(/C=C/Nc2ccccc2)[n+](CC)c2cc(Cl)c(Cl)cc21	6	-5	-25	15	0	2
CCOc1ccc(C(Nc2cccnc2)c2cc(Cl)c3cccnc3c2O)cc1 (stereo not drawn)	21	6	28	62	-1	51*
CNC(=O)/C(=C\c1ccc([N+](=O)[O-])cc1)NC(C)=O	2	3	4	·	1	1
Cc1ccc(NC(=O)NNC(=O)Cn2nc(-c3ccccc3)c(-c3ccccc3)c(C#N)c2=O)cc1	-1	15*	-13	·	1	1
COc1ccc(NC(=O)c2cn(CCC#N)nc2-c2cc3ccccc3o2)cc1	-5	-7	-1	7	1	10
CC1(C)Cc2ccccc2C(N/N=C/c2ccc(Cl)cc2)=N1	-4	0	20	9	1	6
Cc1c(C(=O)O)nn(-c2ccccc2)c(=O)c1C#N	11	-7	0	·	1	0
CC(=O)c1nnn(-c2c(F)cccc2F)c1C	-3	0	3	22	3.1*	6
Cc1nn(CC(=O)Nc2cccnc2)c(=O)c2ccccc12	-7	5	-1	10	1	15
COC(=O)c1onc(-c2c(Cl)cccc2Cl)c1C(=O)OC	1	-3	3	8	0	7
CCOc1ccc(-n2c(SCC(=O)N3CCc4ccccc43)nnc2-c2c[nH]c3ccccc23)cc1	93*	5	14	7	1	49
CCn1ncc(-c2ccnc3cc(C(=O)O)nn23)c1C	70*	6	25	15	1	-1
CCCC(c1nnnn1Cc1ccco1)N1CCC(C(N)=O)CC1 (stereo not drawn)	71*	3	-4	·	0	0
Cn1cnc([N+](=O)[O-])c1SCCO	-1	-3	-4	9	0	-3
COc1ccc(/C=C/C(=O)Nc2ccccc2Cl)cc1S(=O)(=O)N1CCOCC1	-3	7	-17	24	0	30
CCOc1ccc(NC(=O)Nc2ccccc2SC)cc1	0	-11	4	0	1	10
COc1ccc(CC2SC(=Nc3ccc(F)cc3)NC2=O)cc1 (stereo not drawn)	-14	-1	-2	15	1	24
CN(c1ccccc1)c1nc(N)c([N+](=O)[O-])c(N2CCOCC2)n1	4	4	-2	5	0	23
